Reference: ChEMBL document CHEMBL5715938, “The protein kinase Cbeta-selective inhibitor, Enzastaurin (LY317615.HCl), suppresses signaling through the AKT pathway, induces apoptosis, and suppresses growth of human colon cancer and glioblastoma xenografts” (Cancer Res, 2005)
Calls of active or inactive are those of the source. The calls are words filed in the database; no cut-off is given here.

Columns and labels:
[1] = target: Protein kinase C gamma type (Homo sapiens, UniProt P05129); test: Inhibition of recombinant human PKCgamma using myelin basic protein as substrate incubated for 60 mins in presence of […] and ATP by microbeta scintillation counter analysis
How it was run: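 Radiometric filter-plate assay with recombinant human PKCγ (128 pmol/L) phosphorylating myelin basic protein (0.25 mg/mL). Buffer: 90 mmol/L HEPES pH 7.5, 5 mmol/L MgCl2, 100 µmol/L CaCl2, phosphatidylserine, diacylglycerol, 0.001% Triton X-100, 4% DMSO, 30 µmol/L ATP plus 32P-ATP. Enzyme added to start; ran 60 min at room temperature; H3PO4 quench; phosphocellulose capture. IC50 from a three-variable logistic fit to a 10-point series, 1–2,000 nmol/L.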

[2] = target: Mitogen-activated protein kinase 1 (Homo sapiens) (UniProt P28482); test: Inhibition of MAPK1 (unknown origin) at 1 micromol/L relative to control; details: dose 1.0 µmol/L
Sequence of Mitogen-activated protein kinase 1 (Homo sapiens) (P28482 whole entry): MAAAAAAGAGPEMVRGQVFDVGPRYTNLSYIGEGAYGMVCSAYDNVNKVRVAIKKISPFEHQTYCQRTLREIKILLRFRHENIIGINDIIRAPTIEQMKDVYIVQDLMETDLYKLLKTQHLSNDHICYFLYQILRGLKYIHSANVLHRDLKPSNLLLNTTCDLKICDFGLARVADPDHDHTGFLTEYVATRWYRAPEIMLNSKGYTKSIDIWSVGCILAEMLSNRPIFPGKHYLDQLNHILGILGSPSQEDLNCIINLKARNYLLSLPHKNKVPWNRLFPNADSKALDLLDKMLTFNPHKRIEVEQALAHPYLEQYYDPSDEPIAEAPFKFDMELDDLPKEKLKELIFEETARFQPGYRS
How it was run: (§1)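 Upstate Kinase Profiler panel at 1 μmol/L drug, run per provider; data expressed as percent of kinase activity without drug.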

[3] = target: Mitogen-activated protein kinase 11 (Homo sapiens) (UniProt Q15759); test: Inhibition of SAPK2b (unknown origin) at 1 micromol/L relative to control; details: dose 1.0 µmol/L
Sequence of Mitogen-activated protein kinase 11 (Homo sapiens) (Q15759 whole entry): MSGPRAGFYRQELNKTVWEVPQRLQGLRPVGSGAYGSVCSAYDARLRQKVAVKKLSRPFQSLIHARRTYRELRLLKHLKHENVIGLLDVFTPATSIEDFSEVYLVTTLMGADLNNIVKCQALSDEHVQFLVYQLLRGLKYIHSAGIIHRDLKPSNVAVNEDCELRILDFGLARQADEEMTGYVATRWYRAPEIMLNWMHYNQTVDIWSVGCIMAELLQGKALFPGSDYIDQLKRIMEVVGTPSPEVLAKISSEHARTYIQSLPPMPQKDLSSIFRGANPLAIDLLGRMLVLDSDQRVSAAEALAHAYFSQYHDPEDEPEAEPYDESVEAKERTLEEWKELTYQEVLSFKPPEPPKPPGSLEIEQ
How it was run: (§2)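 Commercial kinase profiler panel run to the provider's protocol, with the compound tested at 1 µmol/L. Activity is expressed as percent of kinase activity without compound.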

K562 = test: Antiproliferative activity against human K562 cells assessed as reduction in cell growth upto 10 uM measured after 6 days by propidium iodide staining based analysis; type: functional; details: time 6.0 day
How it was run: (§3)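 ATCC-sourced lines grown without antibiotics; 1,000 cells/well in 1% FBS medium, refed ±drug on days 1 and 4 over a 6-day course. On day 7, propidium iodide (10 μg/mL in D-PBS) read after 30 min for nonviable cells, plate frozen at -80°C 2 h, thawed and reread; proliferative index = postfreeze minus prefreeze signal.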

PC-3 = test: Antiproliferative activity against human PC-3 cells assessed as reduction in cell growth upto 10 uM measured after 6 days by propidium iodide staining based analysis; type: functional; details: time 6.0 day; how it was run: as §3
HCT-116 [4] = test: Induction of apoptosis in human HCT-116 cells assessed as increase in oligonucleosomal fragmentation at 1 to 4 micromol/L incubated for 48 hrs by ELISA method; type: functional, cell-based; details: dose 1-4 µmol/L
How it was run: (§4)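 Oligonucleosomal fragmentation by Cell Death Detection ELISA-plus; 5,000 cells/well in 1% FBS medium, treated 48 h (range studied 0.1–10 μmol/L); absorbance normalized to control-treated cells to give nucleosomal enrichment factor.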

SK-OV-3 = test: Antiproliferative activity against human SK-OV-3 cells assessed as reduction in cell growth upto 10 uM measured after 6 days by propidium iodide staining based analysis; type: functional; details: time 6.0 day; how it was run: as §3
[5] = target: Protein kinase C alpha type (Homo sapiens) (UniProt P17252); test: Inhibition of PKCalpha (unknown origin) at 1 micromol/L relative to control; details: dose 1.0 µmol/L; how it was run: as §2
HCT-116 [6] = test: Antitumor activity against human HCT-116 cells xenografted in athymic nude mouse assessed as reduction in tumor growth at 75 mg/kg, po administered twice daily measured after 21 days; type: functional, organism-based; details: time 21.0 day
How it was run: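 Female athymic nude mice, 6–8 weeks, 5 million cells s.c. flank in 1:1 serum-free medium/matrigel; at group mean 100 mm³, 75 mg/kg by gavage twice daily in 10% acacia for 21 days, n = 9/group, vehicle controls; caliper volume A²×B×0.536; two-way repeated measures analysis.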

T47D = test: Antiproliferative activity against human T47D cells assessed as reduction in cell growth upto 10 uM measured after 6 days by propidium iodide staining based analysis; type: functional; details: time 6.0 day; how it was run: as §3
[7] = target: Dual specificity mitogen-activated protein kinase kinase 6 (Homo sapiens) (UniProt P52564); test: Inhibition of MKK6 (unknown origin) at 1 micromol/L relative to control; details: dose 1.0 µmol/L; how it was run: as §2
Sequence of Dual specificity mitogen-activated protein kinase kinase 6 (Homo sapiens) (P52564 whole entry): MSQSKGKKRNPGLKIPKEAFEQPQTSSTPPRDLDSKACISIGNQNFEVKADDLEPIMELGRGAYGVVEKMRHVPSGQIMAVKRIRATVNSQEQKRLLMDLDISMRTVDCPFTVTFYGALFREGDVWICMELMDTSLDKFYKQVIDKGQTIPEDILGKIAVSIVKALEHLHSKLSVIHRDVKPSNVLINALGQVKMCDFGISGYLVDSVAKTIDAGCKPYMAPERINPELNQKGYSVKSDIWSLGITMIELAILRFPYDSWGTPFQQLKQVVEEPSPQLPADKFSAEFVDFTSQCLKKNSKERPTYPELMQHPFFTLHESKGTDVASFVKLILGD

[8] = target: Protein kinase C epsilon type (Homo sapiens) (UniProt Q02156); test: Inhibition of PKCepsilon (unknown origin) at 1 micromol/L relative to control; details: dose 1.0 µmol/L; how it was run: as §2
Sequence of Protein kinase C epsilon type (Homo sapiens) (Q02156 whole entry): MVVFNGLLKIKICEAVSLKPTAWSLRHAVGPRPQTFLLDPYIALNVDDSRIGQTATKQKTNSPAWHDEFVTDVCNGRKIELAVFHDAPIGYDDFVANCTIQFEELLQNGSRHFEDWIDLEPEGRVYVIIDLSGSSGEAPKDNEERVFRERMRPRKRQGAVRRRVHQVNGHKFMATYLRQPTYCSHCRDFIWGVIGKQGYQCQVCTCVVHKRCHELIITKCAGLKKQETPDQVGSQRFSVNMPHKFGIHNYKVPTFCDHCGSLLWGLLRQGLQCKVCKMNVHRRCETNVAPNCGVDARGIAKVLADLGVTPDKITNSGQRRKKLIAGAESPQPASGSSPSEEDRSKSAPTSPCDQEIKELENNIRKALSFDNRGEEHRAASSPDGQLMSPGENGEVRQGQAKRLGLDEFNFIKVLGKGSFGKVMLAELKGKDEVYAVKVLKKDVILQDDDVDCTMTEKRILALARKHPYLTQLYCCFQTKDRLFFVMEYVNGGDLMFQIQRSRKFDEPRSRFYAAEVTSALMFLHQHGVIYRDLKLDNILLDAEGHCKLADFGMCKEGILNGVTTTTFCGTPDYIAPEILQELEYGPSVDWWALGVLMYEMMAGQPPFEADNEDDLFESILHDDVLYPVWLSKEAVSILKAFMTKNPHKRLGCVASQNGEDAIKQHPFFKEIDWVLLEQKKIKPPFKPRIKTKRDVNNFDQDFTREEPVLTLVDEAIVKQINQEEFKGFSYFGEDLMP

[9] = target: Protein kinase C iota type (Homo sapiens) (UniProt P41743); test: Inhibition of PKCIota (unknown origin) at 1 micromol/L relative to control; details: dose 1.0 µmol/L
Sequence of Protein kinase C iota type (Homo sapiens) (P41743 whole entry): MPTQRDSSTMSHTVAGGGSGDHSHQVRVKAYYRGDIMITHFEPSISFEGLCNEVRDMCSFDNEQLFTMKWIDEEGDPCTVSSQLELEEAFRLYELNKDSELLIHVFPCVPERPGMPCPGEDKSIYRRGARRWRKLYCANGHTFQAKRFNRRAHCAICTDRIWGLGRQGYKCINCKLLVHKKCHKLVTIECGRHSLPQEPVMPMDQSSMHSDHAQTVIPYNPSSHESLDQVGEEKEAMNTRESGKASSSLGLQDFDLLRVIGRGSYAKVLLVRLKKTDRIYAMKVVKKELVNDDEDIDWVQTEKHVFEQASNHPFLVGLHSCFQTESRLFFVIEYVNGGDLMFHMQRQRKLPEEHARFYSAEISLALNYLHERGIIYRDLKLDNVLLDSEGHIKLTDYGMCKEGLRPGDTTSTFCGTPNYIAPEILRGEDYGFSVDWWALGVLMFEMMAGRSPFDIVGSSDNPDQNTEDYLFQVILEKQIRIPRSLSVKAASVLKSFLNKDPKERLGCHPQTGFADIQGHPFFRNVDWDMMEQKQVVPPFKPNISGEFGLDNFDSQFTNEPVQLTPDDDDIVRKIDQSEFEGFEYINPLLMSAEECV
How it was run: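 Commercial kinase profiling panel run by the provider's protocol at a single inhibitor concentration of 1 µmol/L. Activity expressed as percent of kinase activity without inhibitor.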

[10] = target: Protein kinase C zeta type (Homo sapiens) (UniProt Q05513); test: Inhibition of PKCzeta (unknown origin) at 1 micromol/L relative to control; details: dose 1.0 µmol/L; how it was run: as §2
U-87 MG [11] = test: Inhibition of ERK in human U-87 MG cells at 1 micromol/L measured upto 4 hrs by Western blotting analysis; type: cell-based; details: dose 1.0 µmol/L
How it was run: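 Cultured tumor cells treated with 1 μmol/L drug; lysates in cell extraction buffer with protease inhibitors, western blotted with phospho-specific antibodies (pGSK3β Ser9, pAKT Thr308, phospho-ERK) alongside total GSK3β/AKT.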

HCT-116 [12] = test: Induction of apoptosis in human HCT-116 cells assessed as increase in apoptotic cells in sub-G0-G1 fraction at 0.3 to 4 micromol/L incubated for 72 hrs by TUNEL staining based analysis; type: functional, cell-based; details: dose 0.3-4 µmol/L
[13] = target: Protein kinase C eta type (Homo sapiens) (UniProt P24723); test: Inhibition of PKCeta (unknown origin) at 1 micromol/L relative to control; details: dose 1.0 µmol/L; how it was run: as §2
Sequence of Protein kinase C eta type (Homo sapiens) (P24723 whole entry): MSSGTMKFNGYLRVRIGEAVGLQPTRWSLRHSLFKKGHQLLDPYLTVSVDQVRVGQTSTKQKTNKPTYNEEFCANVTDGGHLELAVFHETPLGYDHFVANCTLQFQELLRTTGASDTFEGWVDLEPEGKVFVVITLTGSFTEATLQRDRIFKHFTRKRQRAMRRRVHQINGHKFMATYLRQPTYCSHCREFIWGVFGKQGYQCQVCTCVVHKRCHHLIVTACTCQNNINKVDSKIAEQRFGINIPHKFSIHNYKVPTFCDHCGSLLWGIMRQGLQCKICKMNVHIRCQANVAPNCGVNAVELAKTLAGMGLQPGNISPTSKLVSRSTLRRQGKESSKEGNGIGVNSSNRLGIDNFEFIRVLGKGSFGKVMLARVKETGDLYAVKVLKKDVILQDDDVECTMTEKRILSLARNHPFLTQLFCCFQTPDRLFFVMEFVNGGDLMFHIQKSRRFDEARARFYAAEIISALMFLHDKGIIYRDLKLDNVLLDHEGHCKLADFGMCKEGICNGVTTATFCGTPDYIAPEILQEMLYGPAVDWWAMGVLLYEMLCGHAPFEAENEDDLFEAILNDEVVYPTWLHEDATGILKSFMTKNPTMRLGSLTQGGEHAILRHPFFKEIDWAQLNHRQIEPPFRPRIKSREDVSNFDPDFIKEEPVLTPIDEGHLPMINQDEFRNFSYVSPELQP

[14] = target: Inhibitor of nuclear factor kappa-B kinase subunit beta (Homo sapiens) (UniProt O14920); test: Inhibition of IKKbeta (unknown origin) at 1 micromol/L relative to control; details: dose 1.0 µmol/L; how it was run: as §1
HCT-116 [15] = test: Antiproliferative activity against human HCT-116 cells assessed as reduction in cell growth upto 10 uM measured after 6 days by propidium iodide staining based analysis; type: functional; details: time 6.0 day; how it was run: as §3
HCT-116 [16] = test: Antitumor activity against human HCT-116 cells xenografted in athymic nude mouse assessed as reduction in GSK3beta phosphorylation at serine 9 residue at 75 mg/kg, po administered twice daily measured after 2 to 4 hrs by ELISA method relative to control; type: functional; parameters: scale not given: the % may be the effect or the level left; details: time 2-4 hrs
How it was run: (§5)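 HCT116-bearing nude mice, 75 mg/kg by gavage; tumors and PBMCs harvested 0.5, 2, 4, 8 h post-dose, n = 5 per time point. PBMCs from five mice pooled via CPT tube. Lysates assayed by pGSK3β Ser9 immunometric ELISA (tumor 400–600 μg, PBMC 50–100 μg protein/well); percent of vehicle control, Dunnett/ANOVA.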

[17] = target: Mitogen-activated protein kinase 9 (Homo sapiens) (UniProt P45984); test: Inhibition of JNK2alpha2 (unknown origin) at 1 micromol/L relative to control; details: dose 1.0 µmol/L; how it was run: as §1
Sequence of Mitogen-activated protein kinase 9 (Homo sapiens) (P45984 whole entry, looked up, the tested form may be a part): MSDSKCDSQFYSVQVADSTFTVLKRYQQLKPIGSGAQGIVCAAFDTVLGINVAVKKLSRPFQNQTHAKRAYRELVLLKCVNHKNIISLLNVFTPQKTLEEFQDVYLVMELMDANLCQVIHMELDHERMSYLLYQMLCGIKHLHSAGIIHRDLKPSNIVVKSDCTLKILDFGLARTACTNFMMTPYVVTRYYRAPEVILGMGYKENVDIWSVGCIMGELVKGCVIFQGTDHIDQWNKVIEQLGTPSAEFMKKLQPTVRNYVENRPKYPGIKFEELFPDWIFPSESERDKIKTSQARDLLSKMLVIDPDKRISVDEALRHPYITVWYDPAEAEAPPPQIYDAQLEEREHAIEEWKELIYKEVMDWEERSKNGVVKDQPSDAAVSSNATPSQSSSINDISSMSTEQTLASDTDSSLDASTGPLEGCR

U-87 MG [18] = test: Induction of apoptosis in human U-87 MG cells assessed as increase in oligonucleosomal fragmentation at 1 to 4 micromol/L incubated for 48 hrs by ELISA method; type: functional, cell-based; details: U-87MG ATCC, dose 1-4 µmol/L; how it was run: as §4
HCT-116 [19] = test: Antitumor activity against human HCT-116 cells xenografted in athymic nude mouse assessed as reduction in GSK3beta phosphorylation at serine 9 residue at 75 mg/kg, po administered twice daily measured after 30 mins by ELISA method relative to control; type: functional; parameters: scale not given: the % may be the effect or the level left; details: 0.5 h; how it was run: as §5

SMILES: Cl.Cn1cc(C2=C(c3cn(C4CCN(Cc5ccccn5)CC4)c4ccccc34)C(=O)NC2=O)c2ccccc21 [ENZASTAURIN HYDROCHLORIDE]
- IC50 [1]: 0.083 µM
- % control activity [2]: 114%
- % control activity [3]: 96%
- Activity (K562): Active
- Activity (PC-3): Active
- Activity (HCT-116 [4]): Active
- Activity (SK-OV-3): inactive
- % control activity [5]: 23%
- Activity (HCT-116 [6]): Active
- Activity (T47D): inactive
- % control activity [7]: 99%
- % control activity [8]: 9%
- % control activity [9]: 91%
- % control activity [10]: 47%
- inhibition (U-87 MG [11]): inactive
- Activity (HCT-116 [12]): Active
- % control activity [13]: 53%
- % control activity [14]: 116%
- Activity (HCT-116 [15]): Active
- Activity (HCT-116 [16]): >60%
- % control activity [17]: 103%
- Activity (U-87 MG [18]): Active
- Activity (HCT-116 [19]): 50%
